This note sets out measurements from ChEMBL document CHEMBL4376814, “Novel cyclin-dependent kinase 9 (CDK9) inhibitor with suppression of cancer stemness activity against non-small-cell lung cancer” (Eur J Med Chem, 2019).

One assay deals with HepG2. Nature of the assay: Antiproliferative activity against human HepG2 cells assessed as inhibition of cell viability after 72 hrs by CCK-8 assay. It is filed as functional, cell-based. As to conditions: HepG2, 72 h. The gist of the method:
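Cells kept at 37 °C, 5% CO2 in DMEM or RPMI-1640 with 10% FBS and 1% penicillin/streptomycin, then seeded at 3000 cells/well (adherent) or 10,000 cells/well (suspension). Exposed to a range of concentrations for 72 h. CCK-8 added for 1-4 h before reading A450. […] Three independent experiments.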
For orientation: Tetrazolium dyes change colour on reduction, which living cells bring about.

For assay [1], the target named is G protein-coupled receptor kinase 5 (Homo sapiens) (UniProt P34947). Nature of the assay: Inhibition of recombinant full-length human GRK5 at 1 uM using casein as substrate measured after 40 mins in presence of [gamma33P]ATP by scintillation counting method relative to control.
The target of assay [2] is Ephrin type-A receptor 2 (Homo sapiens) (UniProt P29317). Kind of assay: Inhibition of recombinant human EphA2 (596 to 900 residues) at 1 uM using poly(Glu, Tyr) 4:1 as substrate measured after 40 mins in presence of [gamma33P]ATP by scintillation counting method relative to control.
The subject of assay [3] is NCI-H1299. Kind of assay: Induction of apoptosis in human H1299 cells assessed as necrotic cells at 0.5 uM after 48 hrs by AnnexinV-FITC/PI staining-based flow cytometric analysis (reference value: 0.9%). It is filed as functional. For orientation: Flow cytometry measures light scatter and fluorescence of single cells or particles in a stream.
Assay [4] has as its target Phosphorylase b kinase gamma catalytic chain, skeletal muscle/heart isoform (Homo sapiens) (UniProt Q16816). Kind of assay: Inhibition of recombinant full-length human PhKgamma1 at 1 uM using KKLNRTLSFAEPG as substrate measured after 120 mins in presence of [gamma33P]ATP by scintillation counting method relative to control.
Assay [5] has as its system Fibroblast growth factor receptor 2 (Homo sapiens), P21802 [N549H]. Kind of assay: Inhibition of recombinant human FGFR2 N549H mutant (456 to 770 residues) at 1 uM using GGEEEEYFELVKKKK as substrate measured after 40 mins in presence of [gamma33P]ATP by scintillation counting method relative to control.
The target in assay [6] is Serine/threonine-protein kinase PAK 4 (Homo sapiens) (UniProt O96013). Kind of assay: Inhibition of recombinant human PAK4 (295 to end residues) at 1 uM using myelin basic protein as substrate measured after 40 mins in presence of [gamma33P]ATP by scintillation counting method relative to control.
Assay [7] addresses Cyclin-dependent kinase 2/cyclin E1 (Homo sapiens) (UniProt P24864+P24941). Kind of assay: Inhibition of recombinant full-length human CDK2/cyclinE at 1 uM using Histone H1 as substrate measured after 40 mins in presence of [gamma33P]ATP by scintillation counting method relative to control. It is filed as protein-complex assay.
For assay [8], the target named is Activin receptor type-2A (Homo sapiens) (UniProt P27037). Kind of assay: Inhibition of recombinant human ACTR2 (162 to end residues) at 1 uM using casein as substrate measured after 120 mins in presence of [gamma33P]ATP by scintillation counting method relative to control.
The test system of assay [9] is NCI-H1299. Nature of the assay: Downregulation of OCT4 in human H1299 cells at 0.25 to 1 uM by Western blot analysis. It is filed as functional, cell-based. In general terms: A western blot detects proteins with antibodies after separation by electrophoresis.
Assay [10] deals with Hepatocyte growth factor receptor (Homo sapiens), P08581 [D1228N]. Kind of assay: Inhibition of recombinant human MET A1209G/V1290L/D1246N mutant (974 to end residues) at 1 uM using KKKGQEEEYVFIE as substrate measured after 40 mins in presence of [gamma33P]ATP by scintillation counting method relative to control.
In assay [11] the test system is RAC-gamma serine/threonine-protein kinase (Homo sapiens), Q9Y243 [S472D]. Kind of assay: Inhibition of recombinant human pkb-gamma S472D mutant (117 to end residues) S472D mutant at 1 uM using GRPRTSSFAEGKK as substrate measured after 40 mins in presence of [gamma33P]ATP by scintillation counting method relative to control.
The target in assay [12] is CDK9/cyclin T1 (Homo sapiens) (UniProt O60563+P50750). Nature of the assay: Inhibition of recombinant full-length human CDK9/cyclinT1 at 500 nM using KTFCGTPEYLAPEVRREPRILSEEEQEMFRDFDYIADWC peptide as substrate measured after 40 mins in presence of [gamma33P]ATP by scintillation counting method relative to control. It is filed as protein-complex assay. An outline of the steps: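 Percent inhibition of kinase activity at a single compound concentration, measured by the outsourced Eurofins KinaseProfiler panel. Values are the mean of two independent experiments.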

The next assay addresses CDK6/cyclin D3 (Homo sapiens, UniProt Q00534). Nature of the assay: Inhibition of recombinant full-length human CDK6/cyclinD3 using histone H1 as substrate measured after 40 mins in presence of [gamma33P]ATP by scintillation counting method. The class given is protein-complex assay.
Assay [13] concerns the target CDK3/Cyclin E (Homo sapiens) (UniProt P24864+Q00526). Kind of assay: Inhibition of recombinant full-length human CDK3/cyclinE at 1 uM using Histone H1 as substrate measured after 40 mins in presence of [gamma33P]ATP by scintillation counting method relative to control. The class given is protein-complex assay.
Assay [14] deals with Angiopoietin-1 receptor (Homo sapiens), Q02763 [Q939H,Q940H]. Nature of the assay: Inhibition of human Tie2 Q939H/Q940H mutant (771 to end residues) at 1 uM using poly(Glu, Tyr) 4:1 as substrate measured after 40 mins in presence of [gamma33P]ATP by scintillation counting method relative to control. An outline of the steps: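 Single-point inhibition at 1 µM was measured in the Eurofins KinaseProfiler panel. Values are the mean of two independent experiments.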

Assay [15] concerns the target Serine/threonine-protein kinase 26 (Homo sapiens) (UniProt Q9P289). Kind of assay: Inhibition of recombinant human MST4 (4 to 304 residues) at 1 uM using RLGRDKYKTLRQIRQ as substrate measured after 40 mins in presence of [gamma33P]ATP by scintillation counting method relative to control.

Activity calls are given as the source filed them. The rule behind the calls is not given here.

Chain of Fibroblast growth factor receptor 2 (Homo sapiens), P21802 [N549H] (P21802 whole entry N549H, the tested form may be a part): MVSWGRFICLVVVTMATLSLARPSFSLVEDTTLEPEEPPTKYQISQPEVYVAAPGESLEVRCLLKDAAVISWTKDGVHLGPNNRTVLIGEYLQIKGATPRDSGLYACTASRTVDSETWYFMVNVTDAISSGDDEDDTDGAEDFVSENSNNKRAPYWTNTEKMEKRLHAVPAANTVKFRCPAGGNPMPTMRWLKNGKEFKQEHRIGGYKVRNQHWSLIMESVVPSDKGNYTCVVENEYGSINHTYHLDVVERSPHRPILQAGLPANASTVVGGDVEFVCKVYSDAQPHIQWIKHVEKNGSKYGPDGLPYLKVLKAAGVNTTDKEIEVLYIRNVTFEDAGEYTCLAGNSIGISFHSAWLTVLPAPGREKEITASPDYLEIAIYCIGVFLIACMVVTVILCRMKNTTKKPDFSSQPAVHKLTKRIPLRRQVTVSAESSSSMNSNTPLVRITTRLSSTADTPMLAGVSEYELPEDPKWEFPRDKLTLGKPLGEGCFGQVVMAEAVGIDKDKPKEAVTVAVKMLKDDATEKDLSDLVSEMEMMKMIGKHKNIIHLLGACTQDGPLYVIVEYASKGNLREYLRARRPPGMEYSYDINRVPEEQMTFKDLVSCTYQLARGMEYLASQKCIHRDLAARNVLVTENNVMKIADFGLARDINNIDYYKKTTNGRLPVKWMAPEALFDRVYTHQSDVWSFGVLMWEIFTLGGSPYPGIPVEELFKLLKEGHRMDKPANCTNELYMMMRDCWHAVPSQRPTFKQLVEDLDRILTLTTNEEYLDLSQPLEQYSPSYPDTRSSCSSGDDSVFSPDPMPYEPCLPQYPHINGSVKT
Chain of Ephrin type-A receptor 2 (Homo sapiens) (P29317 whole entry, the tested form may be a part): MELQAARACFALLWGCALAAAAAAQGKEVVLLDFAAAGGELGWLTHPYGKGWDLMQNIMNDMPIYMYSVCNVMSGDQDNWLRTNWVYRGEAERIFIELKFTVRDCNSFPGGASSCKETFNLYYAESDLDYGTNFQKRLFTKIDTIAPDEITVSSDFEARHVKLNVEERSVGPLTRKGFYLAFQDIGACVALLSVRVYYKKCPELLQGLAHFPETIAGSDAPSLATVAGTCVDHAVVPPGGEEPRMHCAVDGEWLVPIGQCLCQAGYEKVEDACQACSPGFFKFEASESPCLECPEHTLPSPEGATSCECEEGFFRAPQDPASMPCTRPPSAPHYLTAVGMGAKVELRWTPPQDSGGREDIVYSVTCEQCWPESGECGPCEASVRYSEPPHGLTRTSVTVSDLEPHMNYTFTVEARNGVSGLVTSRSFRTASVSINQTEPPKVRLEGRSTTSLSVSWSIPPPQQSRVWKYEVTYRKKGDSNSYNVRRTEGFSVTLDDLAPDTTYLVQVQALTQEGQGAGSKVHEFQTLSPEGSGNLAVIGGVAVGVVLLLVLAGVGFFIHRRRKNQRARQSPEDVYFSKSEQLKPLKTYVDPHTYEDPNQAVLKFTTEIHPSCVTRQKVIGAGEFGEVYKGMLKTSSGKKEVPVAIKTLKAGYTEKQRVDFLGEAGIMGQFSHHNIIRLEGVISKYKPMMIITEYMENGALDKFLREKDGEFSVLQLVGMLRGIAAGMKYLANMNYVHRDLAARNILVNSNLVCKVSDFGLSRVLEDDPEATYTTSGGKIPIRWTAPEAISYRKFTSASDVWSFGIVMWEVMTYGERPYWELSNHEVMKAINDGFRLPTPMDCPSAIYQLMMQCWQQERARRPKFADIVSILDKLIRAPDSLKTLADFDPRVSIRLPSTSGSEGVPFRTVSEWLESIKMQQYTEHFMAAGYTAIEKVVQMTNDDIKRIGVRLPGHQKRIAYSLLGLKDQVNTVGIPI
Chain of RAC-gamma serine/threonine-protein kinase (Homo sapiens), Q9Y243 [S472D] (Q9Y243 whole entry S472D): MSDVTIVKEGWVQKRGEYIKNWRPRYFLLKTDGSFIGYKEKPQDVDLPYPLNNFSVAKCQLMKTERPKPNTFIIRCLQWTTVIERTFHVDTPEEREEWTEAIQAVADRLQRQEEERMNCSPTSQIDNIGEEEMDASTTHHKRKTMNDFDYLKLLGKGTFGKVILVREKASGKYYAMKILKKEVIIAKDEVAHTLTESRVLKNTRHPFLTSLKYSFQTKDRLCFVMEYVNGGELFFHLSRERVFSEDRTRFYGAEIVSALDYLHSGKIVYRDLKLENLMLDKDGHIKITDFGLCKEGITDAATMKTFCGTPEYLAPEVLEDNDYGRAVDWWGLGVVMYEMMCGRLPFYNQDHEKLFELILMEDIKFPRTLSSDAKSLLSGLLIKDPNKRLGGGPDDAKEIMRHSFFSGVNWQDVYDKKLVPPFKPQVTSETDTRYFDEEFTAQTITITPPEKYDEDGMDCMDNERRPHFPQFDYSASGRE
Chain of Phosphorylase b kinase gamma catalytic chain, skeletal muscle/heart isoform (Homo sapiens) (Q16816 whole entry, looked up, the tested form may be a part, canonical isoform): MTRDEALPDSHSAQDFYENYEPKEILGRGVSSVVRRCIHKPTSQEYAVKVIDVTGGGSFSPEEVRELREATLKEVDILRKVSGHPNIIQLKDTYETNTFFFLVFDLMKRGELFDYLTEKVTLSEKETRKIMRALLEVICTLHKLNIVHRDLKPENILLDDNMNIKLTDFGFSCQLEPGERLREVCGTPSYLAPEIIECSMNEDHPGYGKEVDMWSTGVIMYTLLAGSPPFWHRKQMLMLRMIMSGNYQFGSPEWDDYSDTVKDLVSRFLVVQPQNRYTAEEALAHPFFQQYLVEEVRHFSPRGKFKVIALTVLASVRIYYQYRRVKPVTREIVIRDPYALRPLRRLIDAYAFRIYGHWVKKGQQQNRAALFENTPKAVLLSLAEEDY
Chain of CDK6/cyclin D3 (P30281 whole entry): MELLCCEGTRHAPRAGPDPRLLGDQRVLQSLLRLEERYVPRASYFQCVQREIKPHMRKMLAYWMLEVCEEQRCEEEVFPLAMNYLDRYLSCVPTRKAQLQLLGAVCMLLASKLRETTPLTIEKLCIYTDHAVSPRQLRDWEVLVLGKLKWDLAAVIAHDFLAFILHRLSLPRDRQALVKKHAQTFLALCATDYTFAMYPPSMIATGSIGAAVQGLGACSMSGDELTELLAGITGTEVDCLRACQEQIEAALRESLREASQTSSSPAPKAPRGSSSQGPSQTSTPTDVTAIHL
Chain of CDK6/cyclin D3 (Q00534 whole entry): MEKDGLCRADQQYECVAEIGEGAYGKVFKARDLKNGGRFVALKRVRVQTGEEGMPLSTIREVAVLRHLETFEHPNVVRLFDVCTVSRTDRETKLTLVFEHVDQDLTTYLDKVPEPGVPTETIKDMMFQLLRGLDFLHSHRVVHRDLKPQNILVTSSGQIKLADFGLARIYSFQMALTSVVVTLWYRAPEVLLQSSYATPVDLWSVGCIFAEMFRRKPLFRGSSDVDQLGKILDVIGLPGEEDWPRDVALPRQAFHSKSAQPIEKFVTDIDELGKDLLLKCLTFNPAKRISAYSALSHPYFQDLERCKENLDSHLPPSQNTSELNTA
Chain of CDK3/Cyclin E (Homo sapiens) (P24864 whole entry, looked up): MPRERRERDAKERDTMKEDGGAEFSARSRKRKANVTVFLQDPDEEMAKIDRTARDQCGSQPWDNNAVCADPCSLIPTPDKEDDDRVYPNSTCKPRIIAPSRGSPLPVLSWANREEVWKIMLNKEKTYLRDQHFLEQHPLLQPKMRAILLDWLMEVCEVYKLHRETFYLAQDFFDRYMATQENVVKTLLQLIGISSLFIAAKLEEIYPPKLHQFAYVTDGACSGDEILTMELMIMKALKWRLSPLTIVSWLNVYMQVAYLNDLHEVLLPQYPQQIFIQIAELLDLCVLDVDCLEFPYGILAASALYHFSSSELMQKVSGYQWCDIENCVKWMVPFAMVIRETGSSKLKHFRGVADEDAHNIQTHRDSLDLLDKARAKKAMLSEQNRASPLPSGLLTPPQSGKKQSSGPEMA
Chain of CDK3/Cyclin E (Homo sapiens) (Q00526 whole entry, looked up): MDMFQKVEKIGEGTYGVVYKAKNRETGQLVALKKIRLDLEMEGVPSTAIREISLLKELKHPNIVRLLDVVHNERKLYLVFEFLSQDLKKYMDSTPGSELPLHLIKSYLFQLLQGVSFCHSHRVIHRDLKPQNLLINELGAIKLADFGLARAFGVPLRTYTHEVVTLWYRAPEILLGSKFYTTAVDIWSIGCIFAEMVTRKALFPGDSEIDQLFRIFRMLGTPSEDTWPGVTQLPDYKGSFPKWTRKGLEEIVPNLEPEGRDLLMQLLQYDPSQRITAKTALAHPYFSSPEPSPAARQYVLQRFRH
Chain of Serine/threonine-protein kinase 26 (Homo sapiens) (Q9P289 2-416 limits assumed): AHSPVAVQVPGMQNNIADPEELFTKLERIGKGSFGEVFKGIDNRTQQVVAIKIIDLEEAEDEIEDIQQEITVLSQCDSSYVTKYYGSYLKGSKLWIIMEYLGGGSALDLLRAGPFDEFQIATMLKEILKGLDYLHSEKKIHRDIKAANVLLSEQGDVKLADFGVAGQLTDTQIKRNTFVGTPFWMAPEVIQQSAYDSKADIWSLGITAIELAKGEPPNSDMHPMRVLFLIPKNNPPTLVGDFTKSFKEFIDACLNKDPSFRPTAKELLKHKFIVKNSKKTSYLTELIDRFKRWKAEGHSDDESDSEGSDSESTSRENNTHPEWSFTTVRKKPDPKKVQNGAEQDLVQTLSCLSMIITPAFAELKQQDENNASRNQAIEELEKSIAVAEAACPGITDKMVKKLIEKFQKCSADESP
Chain of Activin receptor type-2A (Homo sapiens) (P27037 whole entry): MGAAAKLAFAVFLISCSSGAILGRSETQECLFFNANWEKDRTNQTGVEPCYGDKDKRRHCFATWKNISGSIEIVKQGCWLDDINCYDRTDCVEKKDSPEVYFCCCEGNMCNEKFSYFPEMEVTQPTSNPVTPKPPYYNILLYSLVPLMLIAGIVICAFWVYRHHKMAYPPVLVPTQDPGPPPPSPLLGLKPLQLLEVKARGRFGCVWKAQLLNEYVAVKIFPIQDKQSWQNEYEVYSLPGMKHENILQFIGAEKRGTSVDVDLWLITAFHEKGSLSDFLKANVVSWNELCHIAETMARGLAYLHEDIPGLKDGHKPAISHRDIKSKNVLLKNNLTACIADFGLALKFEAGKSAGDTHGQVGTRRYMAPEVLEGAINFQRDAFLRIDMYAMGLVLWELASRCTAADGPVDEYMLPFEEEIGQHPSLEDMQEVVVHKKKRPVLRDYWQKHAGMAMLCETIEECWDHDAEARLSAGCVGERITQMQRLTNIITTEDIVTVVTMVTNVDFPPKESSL

One may read the IC50 as the concentration that inhibits the measured activity by half. Usually inhibition stands for the relative decrease from the control value, in per cent. Take `CN(C)C(=O)c1cc2cnc(Nc3ccc(NC(=O)CCCCCCCN=C=S)cc3)nc2n1C1CCCC1`: the values for the concentration for half-maximal inhibition (IC50) in the assay with HepG2 and on CDK6/cyclin D3 were 3860 nM and 145 nM, respectively. Moreover, the inhibition is -2% in assay [1]; 15% in assay [2]; 71% in [4]; 76% in [5]; 10% in assay [6]; 75% in assay [7]. The inhibition in assay [8] was found to be 0%; in [10], 65%; in assay [11], 10%; in assay [12], 98%; in assay [13], 82%; in assay [14] it was 29%. In [15], the inhibition is 6%. Further, in the assay on NCI-H1299 [3], the Activity was 1.11%. Also, in the assay with NCI-H1299 [9], the outcome was Active.
